Laboratory results from ChEMBL document CHEMBL4265867, “Affinity-based small fluorescent probe for NAD(P)H:quinone oxidoreductase 1 (NQO1). Design, synthesis and pharmacological evaluation” (Eur J Med Chem, 2017).
Activity calls are given as the source filed them. The rule behind the calls is not given here.

Legend:
[1] = biological target: T1, NAD(P)H dehydrogenase [quinone] 1 (Homo sapiens, UniProt P15559); experiment: Inhibition of recombinant human NQO1 assessed as reduction in oxidation of NADPH to NADP+ using b-lap as substrate and NADPH in presence of 0.14% (w/v) BSA
[2] = biological target: T1, NAD(P)H dehydrogenase [quinone] 1; experiment: Binding affinity to recombinant human NQO1 by fluorescence polarization competition assay
Procedure, shortened: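 Fluorescence polarization was read at 485 nm excitation and 535 nm emission in HEPES buffer. Free-probe mP was first measured over a range of probe concentrations without protein. For competition, wells held varying probe concentrations with NQO1 added from a 100 nM solution. IC50 was taken from a plot of % inhibition against concentration.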

[3] = biological target: T1, NAD(P)H dehydrogenase [quinone] 1; experiment: Binding affinity to NQO1 in human A549 cells at 10 uM incubated for 10 mins by DAPI staining based fluorescence microscopy imaging; assay type: cell-based
Procedure, shortened: (§1)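 A549 cells were rinsed with serum-free medium. Probe, from a 10 mM DMSO stock diluted in serum-free medium, was applied at 10 or 50 μM for 10 min at 37 °C, then washed off. For the inhibition condition, 10 μM DIC was co-incubated with the probe under the same conditions. Nuclei were stained with DAPI and cells imaged by laser scanning confocal microscopy.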

[4] = biological target: T1, NAD(P)H dehydrogenase [quinone] 1; experiment: Binding affinity to NQO1 in human A549 cells at 50 uM incubated for 10 mins by DAPI staining based fluorescence microscopy imaging; assay type: cell-based; procedure, shortened: as §1
[5] = biological target: T1, NAD(P)H dehydrogenase [quinone] 1; experiment: Binding affinity to NQO1 in human A549 cells at 10 uM incubated for 10 mins in presence of 10 uM DIC by DAPI staining based fluorescence microscopy imaging; assay type: cell-based; procedure, shortened: as §1
[6] = biological target: T1, NAD(P)H dehydrogenase [quinone] 1; experiment: Binding affinity to NQO1 in human A549 cells at 50 uM incubated for 10 mins in presence of 10 uM DIC by DAPI staining based fluorescence microscopy imaging; assay type: cell-based; procedure, shortened: as §1

Which results are given for `O=C1OC2(c3ccc(O)cc3Oc3cc(O)ccc32)c2ccc(NC(=S)NCCCCCCOc3ccc(/C=C/C(=O)c4c(O)c5ccccc5oc4=O)cc3)cc21`?
IC50 [1]: 980 nM; EC50 [2]: 2950 nM; Activity [3]: Active; Activity [4]: Active; Activity [5]: inactive; Activity [6]: inactive
